Key:
[1] = C6h was measured as concentration obtained after 6 hr of oral administration in air pouch exudate after oral administration to male F344 rats; type: ADME, organism-based; settings: F344, rat, read-out: C6h
Outline: (§1)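 Male F344 rats given 50 mg/kg orally; drug measured in air-pouch exudate, with concentration at 6 h post-dose and exudate half-life derived; mean ± SEM of 5 rats.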

[2] = Half life was measured as time taken to reach the half of the initial dose in air pouch exudate after oral administration to male F344 rats; type: ADME, organism-based; settings: F344, rat; outline: as §1
[3] = Half life was measured as time taken to reach the half of the initial dose in the blood after oral administration to male F344 rats; type: ADME, organism-based; settings: F344, rat
Outline: (§2)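 Plasma half-life after a single oral dose of 50 mg/kg to male F344 rats; mean ± SEM, 2-3 rats per compound.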

[4] = Area under curve was measured from the graph obtained from concentration Vs time after oral administration to male F344 rats; type: ADME, organism-based; settings: F344, rat, in vivo
Outline: (§3)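 Plasma AUC over 0-4 h from concentration-time course after a single oral dose of 50 mg/kg to male F344 rats; mean ± SEM, 2-3 rats per compound.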

Homo sapiens = species on record: Homo sapiens; assay: Concentration to inhibit human monocyte in blood (IL 1 Generation); type: functional
Outline: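 Human monocytes stimulated with LPS ± compound; IL-1 by LAF assay, quantified against a recombinant human IL-1 standard curve. IC50 by least-squares method, mean of two or more experiments.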

Rattus norvegicus [5] = species on record: Rattus norvegicus; assay: Concentration to inhibit rat macrophase […] (IL 1 Generation); type: functional
Outline: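 Rat (Fisher) peritoneal macrophages elicited by i.p. 2.5% glycogen and harvested after 4 days. Adherent cells (0.5 × 10^6/well, RPMI 1640 + 1% heat-inactivated normal rat serum, 1.5 h at 37 °C) cultured 4 h with LPS 1 ng/mL ± compound. Intracellular IL-1 by LAF assay against recombinant human IL-1α standard; IC50 by least squares, mean of duplicates.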

Rattus norvegicus [6] = assay: Percent inhibition was measured by in vivo by air pouch model on five rats by local administration at 100 uM; type: functional
Outline: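 Rat CMC-LPS air-pouch model, 5 rats per group. Compound dissolved in 5% EtOH-RPMI 1640 with 30% heat-inactivated autologous serum, given locally to 100 μM final exudate concentration at 30 min before and just before LPS. Exudate collected 4 h after LPS; IL-1 by LAF assay against recombinant human IL-1α standard.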

Rattus norvegicus [7] = assay: Percent inhibition was measured in vivo by air pouch model on five rats by oral administration at 200 uM; type: functional
Outline: (§4)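 Rat CMC-LPS air-pouch model, 5 rats per group. Compound given orally in 0.5% methyl cellulose 2 h before LPS at 200, 50 or 25 mg/kg. Exudate collected 4 h after LPS; extra- and intracellular IL-1 by LAF assay against recombinant human IL-1α standard.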

Rattus norvegicus [8] = assay: Percent inhibition was measured in vivo by air pouch model on five rats by oral administration at 25 uM; type: functional; settings: in the assay text read “25 mg/kg” for “25 uM”; outline: as §4
Rattus norvegicus [9] = assay: Percent inhibition was measured on untreated rat paw at a dose of 100 mg/kg; type: functional
Outline: (§5)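 Rat adjuvant arthritis. Compound given orally once daily from first day of adjuvant treatment at 12.5-100 mg/kg. Adjuvant-untreated paw swelling measured by plethysmometer on day 15; inhibition versus control. Mean ± SEM of 6-10 animals.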

Rattus norvegicus [10] = assay: Percent inhibition was measured on untreated rat paw at a dose of 25 mg/kg; type: functional; outline: as §5
Rattus norvegicus [11] = assay: Percent inhibition was measured on untreated rat paw at a dose of 50 mg/kg; type: functional; outline: as §5
Rattus norvegicus [12] = assay: Percent inhibition was measured on untreated rat paw at a dose of 12.5 mg/kg; type: functional; outline: as §5
Rattus norvegicus [13] = assay: Percent swelling was measured on untreated rat paw at a dose of 12.5 mg/kg; type: functional; outline: as §5
Rattus norvegicus [14] = assay: Percent swelling was measured on untreated rat paw at a dose of 25 mg/kg; type: functional; outline: as §5
Rattus norvegicus [15] = assay: Percent swelling was measured on untreated rat paw at a dose of 50 mg/kg; type: functional; outline: as §5
Rattus norvegicus [16] = assay: Percent inhibition was measured in vivo by air pouch model on five rats by oral administration at 50 uM; type: functional; settings: in the assay text read “50 mg/kg” for “50 uM”; outline: as §4
Rattus norvegicus [17] = assay: Percent swelling was measured on untreated rat paw at a dose of 100 mg/kg; type: functional; outline: as §5
[18] = Area under curve was measured from the graph obtained from concentration Vs time; type: ADME; outline: as §3
[19] = Half life was measured as time taken to reach the half of the initial dose in air pouch exudate; type: ADME; outline: as §1
[20] = Half life was measured as time taken to reach the half of the initial dose in the blood; type: ADME, tissue-based; outline: as §2
[21] = C6h was measured as concentration obtained after 6 hr of oral administration in air pouch exudate; type: ADME; settings: read-out: C6h; outline: as §1
Rattus norvegicus [22] = species on record: Rattus norvegicus; assay: Percent inhibition was measured on untreated rat paw at different dosage forms; type: functional; outline: as §5
Rattus norvegicus [23] = species on record: Rattus norvegicus; assay: Percent swelling was measured on untreated rat paw at different dosage forms; type: functional; outline: as §5
[24] = in the assay text read “200 mg/kg” for “200 uM”
[25] = in the assay text read “at 200 mg/kg” for “at 200 uM”

SMILES | half-life [3] [h] | AUC [4] [µg·h/mL] | IC50 (Homo sapiens) [nM] | IC50 (Rattus norvegicus [5]) [nM] | Inhibition (Rattus norvegicus [6]) [%] | Inhibition (Rattus norvegicus [7]; [24]) [%] | inhibition in vivo at 100 mg/kg (Rattus norvegicus [9]) [%] | inhibition in vivo at 25 mg/kg (Rattus norvegicus [10]) [%] | inhibition in vivo at 50 mg/kg (Rattus norvegicus [11]) [%] | inhibition in vivo at 12.5 mg/kg (Rattus norvegicus [12]) [%] | Swelling (Rattus norvegicus [13]) [%] | Swelling (Rattus norvegicus [14]) [%] | Swelling (Rattus norvegicus [15]) [%] | Inhibition (Rattus norvegicus [16]) [%] | Swelling (Rattus norvegicus [17]) [%] | Inhibition (Rattus norvegicus [7]; [25]) [%] | further results
CCc1cccc2c(/C=C(\C)C(=O)O)cc(OC)c(O)c12 | 0.44 | 108 | 4800 | 2000 | 85 |  |  |  |  |  |  |  |  |  |  | 36 | 
COc1ccc2c(c1)c(CC(=O)O)c(C)n2C(=O)c1ccc(Cl)cc1 [INDOMETHACIN] |  |  |  |  |  |  |  |  |  |  |  |  |  |  |  |  | Inhibition (Rattus norvegicus [22]): 47.8%; Swelling (Rattus norvegicus [23]): 28.8%

Further molecules by falling IC50 (Homo sapiens), results first:

half-life [3] [h] | AUC [4] [µg·h/mL] | IC50 (Homo sapiens) [nM] | IC50 (Rattus norvegicus [5]) [nM] | SMILES | Inhibition (Rattus norvegicus [6]) [%] | Inhibition (Rattus norvegicus [7]; [24]) [%] | inhibition in vivo at 100 mg/kg (Rattus norvegicus [9]) [%] | inhibition in vivo at 25 mg/kg (Rattus norvegicus [10]) [%] | inhibition in vivo at 50 mg/kg (Rattus norvegicus [11]) [%] | inhibition in vivo at 12.5 mg/kg (Rattus norvegicus [12]) [%] | Swelling (Rattus norvegicus [13]) [%] | Swelling (Rattus norvegicus [14]) [%] | Swelling (Rattus norvegicus [15]) [%] | Inhibition (Rattus norvegicus [16]) [%] | Swelling (Rattus norvegicus [17]) [%] | Inhibition (Rattus norvegicus [7]; [25]) [%] | further results
1.72 | 418 | 3000 | 1400 | CCc1cccc2c(/C=C(/C)C(=O)O)cc(OC)c(O)c12 | 94 | 91 | 51.4 | 34.1 | 38.8 | 20.1 | 44.1 | 36.4 | 33.8 | 65 | 26.8 |  | concentration at 6 h [1]: 8760 ng/mL; half-life [2]: 4.15 h; Inhibition (Rattus norvegicus [8]): 40%
1.07 | 60.4 | 1000 | 1000 | CCCc1cccc2c(/C=C(\C)C(=O)O)cc(OC)c(O)c12 | 91 |  |  |  |  |  |  |  |  | 4 |  | 67 | 
 |  | 1000 | 1100 | CCCc1cccc2c(/C=C(/C)C(=O)O)cc(OC)c(O)c12 | 87 | 86 | 53.6 | 8 | 46.6 | 17 | 45.8 | 50.8 | 29.5 | 33 | 25.6 |  | AUC [18]: 189 µg·h/mL; half-life [19]: 2.05 h; half-life [20]: 1.07 h; concentration at 6 h [21]: 1940 ng/mL
